Assay results: ChEMBL document CHEMBL3228020, “Improved antitumor effects in 3'-branched homologues of 2'-deoxythioguanosine. Synthesis and evaluation of thioguanine nucleosides of 2,3-dideoxy-3-(hydroxymethyl)-D-erythro-pentofuranose” (J Med Chem, 1979)
Calls of active or inactive are those of the source. The rule behind the calls is not given here.

Tests used:
[1] = system: Mus musculus; assay: Acid-insoluble DNA incorporation in mouse Mecca lymphosarcoma ascite tumor allografted in AKD2F1 mouse assessed per mg of DNA at 2.6 umol, ip after 4 hrs by scintillation counting analysis; format: functional
Method in brief: (§1)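 Female AKD2F1 mice (groups of 3) bearing 4-day Mecca lymphosarcoma ascites tumors; 2.6 μmol [35S]nucleoside ip, repeated after 2 h; peritoneal cells washed out 2 h later. Acid-insoluble nucleic acid extracted in 10% NaCl at 100 °C, RNA removed by alkali; DNA digested with DNase I then phosphodiesterase I at 37 °C; paper chromatography, spots counted by scintillation.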

[2] = organism: Mus musculus; assay: Acid-insoluble DNA incorporation in mouse Mecca lymphosarcoma ascite tumor allografted in AKD2F1 mouse assessed as detection of [35S] in nucleoside at 2.6 umol after 4 hrs by scintillation counting analysis; format: functional; method in brief: as §1
[3] = organism: Mus musculus; assay: Acid-insoluble DNA incorporation in mouse Mecca lymphosarcoma ascite tumor allografted in AKD2F1 mouse assessed as detection of [35S] in nucleotide at 2.6 umol after 4 hrs by scintillation counting analysis; format: functional; method in brief: as §1
[4] = organism: Mus musculus; assay: Acid-soluble DNA incorporation in mouse Mecca lymphosarcoma ascite tumor allografted in AKD2F1 mouse assessed as detection of [35S] in nucleoside per mg of DNA at 2.6 umol after 4 hrs by scintillation counting analysis; format: functional
Method in brief: (§2)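 Same mouse dosing as the DNA study: 2.6 μmol [35S]nucleoside ip twice, 2 h apart, to AKD2F1 mice carrying Mecca lymphosarcoma ascites; cells harvested 2 h after the second dose. Acid-soluble fraction chromatographed on paper in 5% KH2PO4 with mercaptoethanol; nucleoside and nucleotide spots scintillation-counted, expressed per mg DNA.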

[5] = organism: Mus musculus; assay: Acid-soluble DNA incorporation in mouse Mecca lymphosarcoma ascite tumor allografted in AKD2F1 mouse assessed as detection of [35S] in nucleotide per mg of DNA at 2.6 umol after 4 hrs by scintillation counting analysis; format: functional; method in brief: as §2
[6] = organism: Mus musculus; assay: Acid-soluble DNA incorporation in mouse Mecca lymphosarcoma ascite tumor allografted in AKD2F1 mouse assessed as wheat germ 3'-nucleotidase-mediated nucleotide hydrolysis at 2.6 umol after 1 hr; format: functional; parameters: scale not given: the % may be the effect or the level left
Method in brief: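 Acid-soluble fraction from mice dosed ip with 2.6 μmol [35S]nucleoside twice, 2 h apart. Aliquot treated with nucleotidase-free phosphodiesterase (pH 8.6, 1 h, 37 °C), then wheat germ 3'-nucleotidase (4 units, pH 5, 1 h, 37 °C); separated by paper chromatography and counted.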

[7] = organism: Mus musculus; assay: Acid-soluble DNA incorporation in mouse Mecca lymphosarcoma ascite tumor allografted in AKD2F1 mouse assessed as snake venome 5'-nucleotidase-mediated nucleotide hydrolysis at 2.6 umol after 2 hrs; format: functional; parameters: scale not given: the % may be the effect or the level left
Method in brief: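 Female AKD2F1 mice bearing 4-day Mecca lymphosarcoma ascites were used in groups of three. Aliquots of the acid-soluble fraction were digested with crude Crotalus adamanteus venom (phosphodiesterase plus 5'-nucleotidase) for 2 h at 37 °C.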

[8] = Stability in RPMI 1640 assessed as formation of thioguanine after 24 hrs in presence of 10% dialyzed horse serum; format: physicochemical
Method in brief: (§3)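 Nucleosides incubated without cells in RPMI 1640 containing 10% fetal calf serum or 10% dialyzed horse serum, 20 min or 24 h; cleavage to thioguanine monitored.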

[9] = Stability in RPMI 1640 after 24 hrs in presence of 10% fetal calf serum; format: physicochemical; details: cattle; method in brief: as §3
[10] = Stability in RPMI 1640 after 20 mins in presence of 10% fetal calf serum; format: physicochemical; details: cattle; method in brief: as §3
[11] = system: WIL2; assay: Stability in human WIL2 cells assessed as formation of thioguanine; format: ADME, cell-based
Method in brief: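 WI-L2 cells incubated with labeled nucleoside; [35S]thioguanine formed was measured.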

[12] = system: WIL2; assay: Antiproliferative activity against human WIL2 cells assessed as decrease in cell number at 100 to 300 uM measured every 24 hrs by electronic particle counting analysis in presence of 10% dialyzed horse serum; format: functional, cell-based
Method in brief: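 WI-L2 cells in RPMI 1640 + 10% dialyzed horse serum with penicillin/streptomycin; log-phase cells (2×10^5/mL) mixed 1:1 with double-strength drug medium at several concentrations, duplicate cultures, counted every 24 h by electronic particle counter.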

SMILES | Activity [1] [nmol] | Activity [2] [%] | Activity [3] [%] | Activity [4] [nmol] | Activity [5] [nmol] | Activity [6] [%] | Activity [7] [%] | Stability [8] | Stability [9] | Stability [10] | Stability [11] | Activity [12]
Nc1nc2c(ncn2[C@@H]2C[C@H](O)[C@@H](CO)O2)c(=S)[nH]1 | 0.84 | 60 | 40 | 10.4 | 6.4 | 2 | 95.7 | Stable | Unstable | Stable | Stable | Active
Nc1nc2c(ncn2[C@@H]2C[C@H](CO)[C@@H](CO)O2)c(=S)[nH]1 | 2.42 | 91 | 9 | 15.6 | 29.8 | 0 | 95.2 | Stable | Unstable | Stable | Stable | Active
Nc1nc2c(ncn2[C@H]2C[C@H](CO)[C@@H](CO)O2)c(=S)[nH]1 | 2.36 | 90 | 10 | 29.1 | 30.3 | 0 | 94.8 | Stable | Unstable | Stable | Stable | –
